The source made the active and inactive calls. No cut-off for these calls is given here.
How the values were obtained:
[1] = system: Epidermal growth factor receptor (Homo sapiens), P00533 [UNDEFINED MUTATION]; conditions: PC-9, dose 10-1000 nM
PC-9 [2] = experiment: Anti-tumor activity against human PC-9 cells expressing EGFR-C797S/T790M/del19 mutant xenografted in Balb-c nu/nu mouse assessed as prolonged survival at 75 mg/kg, po administered for 60 days and measured twice weekly in presence of panitumumab; assay type: functional, organism-based; conditions: time 60.0 day
In short: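 PC9 EGFR-C797S/T790M/del19 xenografts in Balb-c nu/nu mice, randomized at ~200 mm³. […] Tumour volume 0.5×length×width² measured twice weekly. Survival by Kaplan-Meier. N = 6. Mann-Whitney U test at days 16 and 23.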

[3] = system: Epidermal growth factor receptor (Homo sapiens), P00533 [UNDEFINED MUTATION]; conditions: PC-9, dose 500.0 nM, time 48.0 hrs
BaF3 [4] = assay type: cell-based; conditions: Mus musculus, dose 10-1000 nM, time 6.0 hrs
BaF3 [5] = experiment: Inhibition of EGFR-del19 mutant in mouse BaF3 cells assessed as inhibition of S6 phosphorylation at 10 to 1000 nM incubated for 6 hrs by Western blotting analysis; assay type: cell-based; conditions: dose 10-1000 nM
In short: (§1)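 Ba/F3 cells carrying the stated EGFR mutant were made IL-3-independent after 1 week of 7 µM blasticidin selection. They were grown in low-glucose DMEM with 10% FBS and exposed to inhibitor for 6 h. Cells were washed in cold PBS, lysed in SDS buffer (100 mM Tris, 1% SDS, 10% glycerol) and boiled 5 min. Protein was measured by BCA, run on SDS-PAGE, transferred to PVDF, blocked in 5% BSA or milk/TBS-T, and immunoblotted.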

PC-9 [6] = experiment: Inhibition of EGFR T790M/del19 mutant in human PC-9 cells assessed as reduction in EGFR phosphorylation at 10 to 1000 nM by Western blotting analysis; assay type: cell-based; conditions: dose 10-1000 nM
NCI-H460 = experiment: Anticancer activity against KRAS-mutated human NCI-H460 cells assessed as reduction in cell viability at 1 to 10000 nM incubated for 72 hrs by CellTiter-Glo assay; assay type: functional, cell-based; conditions: dose 1-10000 nM
PC-9 [7] = conditions: Homo sapiens, dose 75.0 mg/kg, route po, time 15.0 day
PC-9 [8] = conditions: Homo sapiens, dose 75.0 mg/kg, route po, time 60.0 day
A-431 = experiment: Anticancer activity against human A-431 cells assessed as reduction in cell viability at IC50 concentration incubated for 72 hrs by CellTiter-Glo assay; assay type: functional, cell-based
In short: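 Three-day CellTiter-Glo viability assay. Cells exposed to compound across a 10-dose range of 0.3 nM to 10 µM for 72 h. IC50 from nonlinear sigmoidal dose-response fit.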

BaF3 [9] = experiment: Inhibition of EGFR-C797S/T790M/L858R mutant expressed in mouse BaF3 cells assessed as inhibition of ERK phosphorylation at 10 to 1000 nM incubated for 6 hrs by Western blotting analysis; assay type: cell-based; conditions: dose 10-1000 nM
In short: (§2)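 Ba/F3 cells expressing EGFR-L858R-series mutants treated with inhibitors for 6 h. SDS lysates quantified by BCA, run on SDS-PAGE and blotted to PVDF. Probed for phospho-EGFR (Tyr1068), total EGFR and downstream phospho-proteins.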

BaF3 [10] = experiment: Inhibition of EGFR-C797S/T790M/L858R mutant in mouse BaF3 cells assessed as inhibition of EGFR phosphorylation at 10 to 1000 nM incubated for 6 hrs by Western blotting analysis; assay type: cell-based; conditions: dose 10-1000 nM
In short: as §2

[11] = system: Epidermal growth factor receptor (Homo sapiens), P00533 [UNDEFINED MUTATION]; conditions: PC-9, dose 500.0 nM, time 48.0 hrs; remark: listed apart in the source
[12] = Toxicity against Balb-c nu/nu mouse xenografted with human PC-9 cells expressing EGFR-C797S/T790M/del19 mutant assessed as change in body weight at 75 mg/kg, po administered for 60 days and measured twice weekly in presence of cetuximab; assay type: organism-based; conditions: in vivo, 1440 h, time 60 day
In short: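 Balb-c nu/nu mice carried subcutaneous PC9 triple-mutant xenografts (6×10^6 cells in 1:2 Matrigel) and were randomized at ~200 mm³. […] Body weight was measured twice weekly, N=6 per arm.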

BaF3 [13] = assay type: cell-based; conditions: Mus musculus, dose 10-1000 nM, time 6.0 hrs; remark: listed apart in the source
BaF3 [14] = conditions: Mus musculus, dose 30-1000 nM, time 6.0 hrs
PC-9 [15] = conditions: Homo sapiens, dose 75.0 mg/kg, route po, time 60.0 day; remark: listed apart in the source
BaF3 [16] = experiment: Inhibition of EGFR-T790M/del19 mutant in mouse BaF3 cells assessed as inhibition of ERK phosphorylation at 10 to 1000 nM incubated for 6 hrs by Western blotting analysis; assay type: cell-based; conditions: dose 10-1000 nM
In short: as §1

[17] = Cytotoxicity against mouse Ba/F3 EGFR-Del19/T790M/C797S cells assessed as inhibition of cell viability by measuring fold change at 30 nM incubated for 72 hrs in presence of cetuximab by CellTiter-Glo assay relative to brigatinib alone; assay type: functional
[18] = system: Epidermal growth factor receptor (Homo sapiens), P00533 [UNDEFINED MUTATION]; conditions: PC-9, dose 500.0 nM, time 48.0 hrs; remark: listed apart in the source
PC-9 [19] = experiment: Anti-tumor activity against human PC-9 cells expressing EGFR-C797S/T790M/del19 mutant xenografted in Balb-c nu/nu mouse assessed as decreased tumor growth at 75 mg/kg, po administered for 60 days and measured twice weekly in presence of cetuximab; assay type: functional, organism-based; conditions: time 60.0 day
In short: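 PC9 EGFR-C797S/T790M/del19 xenografts in Balb-c nu/nu mice, randomized at ~200 mm³. […] Tumour volume 0.5×length×width² and body weight measured twice weekly. Survival shown by Kaplan-Meier curve. N = 6. Mann-Whitney U test on tumour volume at day 23.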

[20] = system: Epidermal growth factor receptor (Homo sapiens), P00533 [UNDEFINED MUTATION]; conditions: PC-9, dose 500.0 nM, time 48.0 hrs; remark: listed apart in the source
BaF3 [21] = experiment: Inhibition of EGFR-C797S/T790M/del19 mutant in mouse BaF3 cells assessed as reduction in ERK phosphorylation incubated for 6 hrs by Western blotting analysis; assay type: cell-based
[22] = Toxicity against SCID-beige mouse xenografted with human MGH121 cells expressing EGFR-C797S/T790M/del19 mutant assessed as change in body weight at 75 mg/kg, po administered for 40 days and measured twice weekly; assay type: organism-based; conditions: in vivo, 960 h, time 40 day
In short: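 SCID-beige mice with subcutaneous MGH121-res2 implants were randomized to vehicle or treatment at a mean tumour volume of ~200 mm³. […] Body weight was measured twice weekly, N=6 per group.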

BaF3 [23] = experiment: Inhibition of EGFR-T790M/del19 mutant in mouse BaF3 cells assessed as inhibition of S6 phosphorylation at 10 to 1000 nM incubated for 6 hrs by Western blotting analysis; assay type: cell-based; conditions: dose 10-1000 nM
In short: as §1

PC-9 [24] = conditions: Homo sapiens, dose 75.0 mg/kg, route po, time 60.0 day; remark: listed apart in the source
BaF3 [25] = conditions: Mus musculus, dose 30-1000 nM, time 6.0 hrs; remark: listed apart in the source
BaF3 [26] = conditions: Mus musculus, dose 10-1000 nM, time 6.0 hrs

Epidermal growth factor receptor (Homo sapiens), P00533 [UNDEFINED MUTATION], sequence (P00533 whole entry, looked up, stated change not applied): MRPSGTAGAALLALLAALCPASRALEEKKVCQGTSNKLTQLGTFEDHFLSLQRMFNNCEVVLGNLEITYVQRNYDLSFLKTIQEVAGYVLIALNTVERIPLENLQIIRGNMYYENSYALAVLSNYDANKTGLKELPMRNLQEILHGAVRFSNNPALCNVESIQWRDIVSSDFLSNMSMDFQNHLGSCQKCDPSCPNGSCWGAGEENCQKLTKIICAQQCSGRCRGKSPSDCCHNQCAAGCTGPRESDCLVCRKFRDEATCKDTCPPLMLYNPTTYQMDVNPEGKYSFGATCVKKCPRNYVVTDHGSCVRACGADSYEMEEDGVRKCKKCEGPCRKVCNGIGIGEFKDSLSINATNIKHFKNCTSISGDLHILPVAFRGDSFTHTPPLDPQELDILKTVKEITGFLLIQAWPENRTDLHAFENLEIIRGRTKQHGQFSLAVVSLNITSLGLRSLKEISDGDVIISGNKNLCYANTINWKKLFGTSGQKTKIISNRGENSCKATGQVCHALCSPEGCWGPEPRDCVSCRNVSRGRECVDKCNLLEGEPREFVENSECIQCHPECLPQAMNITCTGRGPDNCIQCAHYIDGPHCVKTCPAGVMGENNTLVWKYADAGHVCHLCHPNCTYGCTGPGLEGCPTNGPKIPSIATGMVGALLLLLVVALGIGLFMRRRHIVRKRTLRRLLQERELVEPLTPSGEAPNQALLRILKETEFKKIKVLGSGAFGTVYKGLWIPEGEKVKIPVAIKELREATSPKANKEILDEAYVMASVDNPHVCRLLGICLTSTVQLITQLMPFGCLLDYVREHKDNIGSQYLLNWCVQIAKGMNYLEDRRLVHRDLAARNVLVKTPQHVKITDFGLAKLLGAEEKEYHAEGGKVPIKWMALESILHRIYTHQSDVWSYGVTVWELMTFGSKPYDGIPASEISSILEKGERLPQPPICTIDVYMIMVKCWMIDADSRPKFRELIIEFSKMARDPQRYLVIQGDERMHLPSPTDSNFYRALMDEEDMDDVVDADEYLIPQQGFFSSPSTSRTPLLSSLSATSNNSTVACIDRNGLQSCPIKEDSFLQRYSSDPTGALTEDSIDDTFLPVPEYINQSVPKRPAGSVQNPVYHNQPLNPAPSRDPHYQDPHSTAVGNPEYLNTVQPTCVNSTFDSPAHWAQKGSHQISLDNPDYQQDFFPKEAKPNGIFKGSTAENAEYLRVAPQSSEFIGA

Which results are given for COc1cc(N2CCC(N3CCN(C)CC3)CC2)ccc1Nc1ncc(Cl)c(Nc2ccccc2P(C)(C)=O)n1 [BRIGATINIB]?
inhibition [1]: Active; Activity (PC-9 [2]): Active; inhibition [3]: inactive; inhibition (BaF3 [4]): Active; inhibition (BaF3 [5]): Active; inhibition (PC-9 [6]): Active; Activity (NCI-H460): Active; inhibition (PC-9 [7]): Active; inhibition (PC-9 [8]): Active; Activity (A-431): Active; inhibition (BaF3 [9]): Active; inhibition (BaF3 [10]): Active; inhibition [11]: Active; Activity [12]: Non-Toxic; inhibition (BaF3 [13]): Active; inhibition (BaF3 [14]): Active; inhibition (PC-9 [15]): Active; inhibition (BaF3 [16]): Active; fold change (FC) [17]: ~3; inhibition [18]: Active; Activity (PC-9 [19]): Active; inhibition [20]: Active; inhibition (BaF3 [21]): Dose-Dependent Effect; Activity [22]: Non-Toxic; inhibition (BaF3 [23]): Active; inhibition (PC-9 [24]): Active; inhibition (BaF3 [25]): Active; inhibition (BaF3 [26]): Active

Source: ChEMBL document CHEMBL5705906 (Nat Commun, 2017)
